From PubChem
CXCR6 inh = blocks human CXCR6 beta-arrestin recruitment. CHO-K1 PathHunter CXCR6 beta-arrestin, luminescence. inhibition, % at 20 µM. 360,000 compounds, 0.36% hits; in the data active = inhibition above about 34%, passing the limit was not always enough;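 also: antagonist mode with CXCL16 agonist at 10 nM final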
Target sequence (O00574 whole entry, looked up): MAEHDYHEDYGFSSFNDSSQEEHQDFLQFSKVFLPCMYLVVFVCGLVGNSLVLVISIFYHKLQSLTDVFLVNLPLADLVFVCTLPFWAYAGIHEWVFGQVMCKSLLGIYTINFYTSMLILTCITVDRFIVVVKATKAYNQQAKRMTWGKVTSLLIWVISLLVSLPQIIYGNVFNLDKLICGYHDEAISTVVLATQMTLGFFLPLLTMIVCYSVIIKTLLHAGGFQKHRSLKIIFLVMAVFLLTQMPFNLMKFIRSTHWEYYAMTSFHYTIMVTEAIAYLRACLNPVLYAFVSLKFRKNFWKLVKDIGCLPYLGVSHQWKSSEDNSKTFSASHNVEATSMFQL
APJ agonist = activates the human apelin receptor APJ; P35414; CHO-K1 APJ PathHunter beta-arrestin, luminescence; 0% DMSO wells, 100% apelin; activation, % at 20 µM; 330,000 compounds, 0.11% hits;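 active = activation more than six SD over the plate average, tested at 20 µM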
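Assay system – PathHunter CHO-K1 APJ (AGTRL-1) beta-arrestin reporter cells · Compound – one dose, 20 µM compound, 1% DMSO · Timing – compound 90 min 25 °C, reagent 1 h · Measured by – luminescence from split beta-galactosidase complementation, Galacton Star/Emerald II substrate · Measure – beta-arrestin recruitment to APJ as agonist activity, luminescent signal · Benchmarks – DMSO vs Apelin-13 10 nM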
CCR6 antag = blocks CCL20-driven beta-arrestin recruitment at human CCR6; CHO-K1 CCR6 PathHunter beta-arrestin, luminescence, CCL20-stimulated; inhibition, % at 20 µM; 340,000 compounds, 0.49% hits; AID 493098;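 active = compounds whose inhibition of the agonist-driven luminescence signal at 20 µM reaches about 50%, limit read from the data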;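 also: cells stimulated with CCL20 at 14 nM final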
APJ antag = blocks the human apelin receptor APJ; P35414; CHO-K1 APJ beta-arrestin complementation, luminescence; inhibition, % at 20 µM; 330,000 compounds, 0.32% hits; AID 2521;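 active = inhibition above about 40% at 20 µM, limit read from the data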;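 also: cells challenged with 10 nM apelin-13 agonist together with compound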
EBI2 antag = antagonists of human EBI2 receptor; EBI2 beta-arrestin recruitment, luminescence, 7a,25-OHC stimulated; P32249; AID 651636; inhibition, % at 5 µM; 360,000 compounds, 0.81% hits; in the data active = inhibition above about 38%;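 also: enzyme fragment complementation signal reports receptor beta-arrestin coupling in cells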
Target sequence (P32249 whole entry, looked up, the tested form may be a part): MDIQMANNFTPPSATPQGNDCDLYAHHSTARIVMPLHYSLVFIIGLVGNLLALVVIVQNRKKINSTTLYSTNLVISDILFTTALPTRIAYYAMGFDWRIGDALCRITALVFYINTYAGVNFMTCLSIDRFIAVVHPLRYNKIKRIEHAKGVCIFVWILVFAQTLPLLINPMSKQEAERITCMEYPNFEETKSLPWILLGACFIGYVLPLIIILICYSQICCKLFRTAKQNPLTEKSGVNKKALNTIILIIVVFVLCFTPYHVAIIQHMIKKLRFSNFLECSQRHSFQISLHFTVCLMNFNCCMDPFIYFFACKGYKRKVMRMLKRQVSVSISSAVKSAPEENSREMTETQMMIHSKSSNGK
EBI2 antag conf = EBI2 (human) antagonism, single concentration confirmation; inhibition, % at 5 µM; shares compounds with EBI2 antag; 2,400 compounds, 29% hits; EBI2 beta-arrestin luminescence, 7a,25-OHC antagonism;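 active = inhibition of at least 50%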
EBI2 agonist = EBI2 agonism counter-screen; shares compounds with EBI2 antag; EBI2-expressing cells, agonist mode, luminescence, 60 min; 0% vehicle, 100% 7α,25-dihydroxycholesterol control; activation, % at 5 µM; 2,400 tested, under 10 active;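 active = activation of at least 50%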
bGal counter = inhibits E. coli beta-galactosidase, counter-screen for EBI2 antagonists; purified beta-galactosidase, luminescent Galacton Star, 15 min; inhibition, % at 5 µM; 2,400 compounds, 1% hits; shares compounds with EBI2 antag;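 active = replicate-average signal at least 3 plate SD below neutral wells, shown as high inhibition, flagging enzyme-inhibiting false positives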;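 also: higher means stronger loss of beta-gal luminescence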
Large screens that a line does not name were inactive (follow-up assays come after a bar, where shown). This is a sample that favours compounds with a hit; in the whole collection about 1.5% have one here.

CCn1c(SCC(=O)N/N=C/c2ccc(C)o2)nnc1-c1ccccc1	EBI2 antag 51.1 | EBI2 antag conf inactive | EBI2 agonist inactive | bGal counter inactive
Cc1cccc(C(=O)NC(=S)N2CCc3ccccc3C2)c1	none
CC(C)c1ccc(N2C(=O)CC(Sc3ncn[nH]3)C2=O)cc1 (stereo unspecified)	none
COc1ccc(Cn2c(=O)c3cccnc3n(Cc3ccc([N+](=O)[O-])cc3)c2=O)cc1	EBI2 antag 47 | EBI2 antag conf inactive | EBI2 agonist inactive | bGal counter inactive
CCOc1ccc(OCC(=O)N2CCN(S(=O)(=O)c3ccccc3)CC2)cc1	EBI2 antag 59.3 (no result: APJ agonist, CCR6 antag, APJ antag) | EBI2 antag conf inactive | EBI2 agonist inactive | bGal counter inactive
CCn1c(=O)c2ccccc2n(Cc2cccc(C)c2)c1=O	none
O=C(Cc1ccccc1)N1CCN(C(=O)c2ccc([N+](=O)[O-])cc2)CC1	none
CC(=O)c1cccc(NC(=O)COc2cc(C)on2)c1	none
Cc1cc2c(cc1C)-c1c(ssc1=Nc1ccc(S(N)(=O)=O)cc1)C(C)(C)N2	EBI2 antag 53 | EBI2 antag conf 58 | EBI2 agonist inactive | bGal counter inactive
Cc1ccc(OCC(=O)N2CCN(C(=O)CCC3CCCC3)CC2)cc1	EBI2 antag 81 | EBI2 antag conf 61 | EBI2 agonist inactive | bGal counter inactive
CCOc1ccc(NC(=S)Nc2cccnc2)cc1	EBI2 antag 58 | EBI2 antag conf inactive | EBI2 agonist inactive | bGal counter inactive
NC(=O)N=Nc1c(O)[nH]c2ccc([N+](=O)[O-])cc12	none
O=C1N=C(N2CCCCC2)S/C1=C\c1ccc(Cl)cc1	EBI2 antag 85.7 | EBI2 antag conf 54.7 | EBI2 agonist inactive | bGal counter inactive
CCOC(=O)/C=C/C(=O)N1CCN(C(=O)/C=C/C(=O)OCC)CC1	none
CN(C)S(=O)(=O)c1ccc(C(=O)Nc2ccc(Cl)cc2)cc1	EBI2 antag 53 | EBI2 antag conf 50 | EBI2 agonist inactive | bGal counter inactive
O=C(c1ccc(F)cc1)N1CCN(c2ccc([N+](=O)[O-])cc2-n2cccc2)CC1	EBI2 antag 55.1 | EBI2 antag conf inactive | EBI2 agonist inactive | bGal counter inactive
Cc1cc(Br)ccc1NC(=O)CN(C)C(=O)Cn1c(=O)cnc2ccccc21	none
Cc1cc(NC(=O)c2ccccc2C)n(-c2cccc(F)c2)n1	none
O=C(CCSc1ccc(Cl)cc1)NC1CCCCC1	none
Cc1ccc(Oc2nc3ccccn3c(=O)c2/C=C(\C#N)C(=O)Nc2c(C)n(C)n(-c3ccccc3)c2=O)c(C)c1	EBI2 antag 63.4 | EBI2 antag conf 58.2 | EBI2 agonist inactive | bGal counter inactive
COc1ccccc1N1CCN(C(=O)c2cc(-c3cccs3)on2)CC1	EBI2 antag 67 | EBI2 antag conf 52 | EBI2 agonist inactive | bGal counter inactive
Cc1nn(-c2ccccc2)c(C)c1C(=O)OC(C)C(=O)Nc1ccc(C(N)=O)cc1 (stereo unspecified)	none
CCOC(=O)c1sc(NC(=O)/C=C/c2cnn(CC)c2C)c(C(=O)OCC)c1C	EBI2 antag 40.3 | EBI2 antag conf inactive | EBI2 agonist inactive | bGal counter inactive
CCOC(=O)c1cnn(-c2nc(-c3ccc(C)cc3)cs2)c1C(F)(F)F	EBI2 antag 45 (no result: APJ agonist, APJ antag) | EBI2 antag conf inactive | EBI2 agonist inactive | bGal counter inactive
Cc1nc(CS(=O)(=O)c2ccccc2)cc(Sc2ccc(Cl)cc2)n1	EBI2 antag 45.9 | EBI2 antag conf inactive | EBI2 agonist inactive | bGal counter inactive
O=C1C=C(c2ccc3[nH]ccc3c2)C[C@@H](c2ccc(F)cc2)C1	EBI2 antag 52 | EBI2 antag conf 62 | EBI2 agonist inactive | bGal counter inactive
Cc1ccc(S(=O)(=O)N2CCN(C(=O)NCc3ccc(F)cc3)CC2)c(C)c1	EBI2 antag 68 | EBI2 antag conf inactive | EBI2 agonist inactive | bGal counter inactive
Cc1cc(C(=O)N2CCN(C/C=C/c3ccccc3)CC2)cs1	EBI2 antag 46 | EBI2 antag conf inactive | EBI2 agonist inactive | bGal counter inactive
CC(=O)NS(=O)(=O)c1ccc(N=c2ssc3c2-c2cc(C)c(C)cc2NC3(C)C)cc1	none
O=C(CSc1ccccc1Cl)N1CCC(c2nc3ccccc3s2)CC1	none
NNC(=S)Nc1ccc(S(=O)(=O)N2CCOCC2)cc1	none
CSCCC(NC(=O)OCc1ccccc1)NC(=O)OCc1ccccc1	none (no result: APJ agonist, CCR6 antag, APJ antag)
Cc1cc(Oc2nc3ccccn3c(=O)c2/C=C(\C#N)C(=O)NC2CCS(=O)(=O)C2)ccc1Cl (stereo unspecified)	EBI2 antag 49.1 | EBI2 antag conf 66.0 | EBI2 agonist inactive | bGal counter inactive
CN(NC(=O)C(=O)NCc1ccco1)C(=O)Nc1ccc(Cl)cc1	none (no result: APJ agonist, CCR6 antag, APJ antag)
c1ccc(Cn2cc(CNc3ccccc3)nn2)cc1	EBI2 antag 49 | EBI2 antag conf inactive | EBI2 agonist inactive | bGal counter inactive
Cc1ccc(/C=C/C(=O)NCCCc2ccccc2)cc1	EBI2 antag 48.8 | EBI2 antag conf inactive | EBI2 agonist inactive | bGal counter inactive
COc1ccc(CCNC(=O)CC2SC(=NCCC(C)C)NC2=O)cc1OC (stereo unspecified)	none
Cc1cc(=O)oc2cc(OCC(=O)NCCc3ccccc3)ccc12	none
O=C(CCC1CCCC1)N1CCN(C(=O)COc2ccccc2)CC1	none
COc1ccc(S(=O)(=O)N2CCN(C(=O)NCc3ccc(C)cc3)CC2)cc1	EBI2 antag 77 | EBI2 antag conf 60 | EBI2 agonist inactive | bGal counter inactive
CCOc1ccc(NC(=O)C2CCN(S(=O)(=O)c3c(C)noc3C)CC2)cc1	none
O=C(Nc1ccc(Cl)cc1F)c1ccc2c(c1)C(=O)N(Cc1ccncc1)C2=O	EBI2 antag 50.6 | EBI2 antag conf inactive | EBI2 agonist inactive | bGal counter inactive
O=C1c2cnc3nc(SCc4cccc(Cl)c4)nn3c2CC2c3ccccc3CCN12 (stereo unspecified)	EBI2 antag 42 | EBI2 antag conf inactive | EBI2 agonist inactive | bGal counter inactive
CN(C)c1ccc(NC(=O)c2sc(SCC(=O)Nc3nccs3)nc2N)cc1	EBI2 antag 52.5 | EBI2 antag conf inactive | EBI2 agonist inactive | bGal counter inactive
C=C(C)CNC(=S)N/N=C(\C)c1ccc(Cl)s1	none
COc1cccc(CNC(=O)COC(=O)CCc2cc(OC)c(OC)c(OC)c2)c1	none
